The text below walks through data of the array DNA melting data of Ke et al. (doi:10.1101/2024.01.08.574731).

The nature of data set [1]: melting temperature; fluorescence melt of hairpins on a sequencing array, two-state fit, raised by 9.35 °C to match UV melts. To be noted: sodium 0.088 M. The method in brief: (§1)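 Melting temperature and folding enthalpy were obtained by bootstrapped two-state fitting. Fits used Cy3 fluorescence of library hairpins with annealed Cy3 and quencher oligos on a sequenced MiSeq flow cell, imaged in 50 mM Na-HEPES pH 8.0, 25 mM NaCl in 2.5 °C steps up to 60 °C and normalised to pre-quench Cy3 and control constructs. Four replicates were combined by inverse-variance weighting, and fitted temperatures were raised by 9.35 °C to match UV melts.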

The nature of data set [2]: folding enthalpy; higher = less favourable; fluorescence melt of hairpins on a sequencing array, two-state fit. To be noted: sodium 0.088 M. The essentials: as §1

Turning to GCCTACGGAAACGTAAGC ((.((((....)))).)), the Tm in data set [1] is 36.1 °C. The folding enthalpy in data set [2] is -19.8 kcal/mol.
The corresponding values for GGAATCGAAAGATATTCC ((((((....)))..))) are 29.7 °C and -16 kcal/mol.
The corresponding values for GGCGACGGAAACATCGCC (((((.(....).))))) are 55.4 °C and -42.6 kcal/mol.
The corresponding values for GTTGTCCGAAAGGAAAAC (((.(((....))).))) are 44.9 °C and -26.9 kcal/mol.
Turning to GATGGACGAAAGTCTATC (((.(((....))).))), the Tm in data set [1] was 52.9 °C. Also, in data set [2], the folding enthalpy is -30.9 kcal/mol.
For GAGACTGAAAAGTCTC ((((((....)))))), in that order: 57.5 °C and -35.9 kcal/mol.
For GATTTTACGAAAGTAATC (((..(((....)))))), in that order: 26.3 °C and -13.6 kcal/mol.
Consider CGGCGCGGAAACGCTCCG (((.(((....))).))), for which, in data set [1], the Tm is 56.5 °C. For the same sequence, in data set [2], the folding enthalpy is -33.7 kcal/mol.
As to GGCTCGTCGAAAGACGCC (((..(((....)))))), the Tm in data set [1] stood at 42 °C. In data set [2], the folding enthalpy is -9.65 kcal/mol.
For CAACCAGAAATGGTTG ((((((....)))))), in that order: 53.1 °C and -29.4 kcal/mol.
The corresponding values for GCCCACGAAAGTGAGGC ((((((....))).))) are 64 °C and -31.1 kcal/mol.
For the sequence GAGTGCGAAAGCACCCTC ((((((....)))..))), the Tm in data set [1] amounted to 45.1 °C. Moreover, in data set [2], the folding enthalpy is -10.4 kcal/mol.
For GCCCTGCGAAAGCTGTGC ((.(.((....)).).)), in that order: 38.9 °C and -15.7 kcal/mol.
GCCCTGCGAAAGCAAAGC ((..(((....)))..)): the Tm in data set [1] turned out to be 29.2 °C. The folding enthalpy in data set [2] is -6.64 kcal/mol.
Regarding GCGGAGCGAAAGCACGGC ((.(.((....)).).)), in data set [1], the Tm was determined as 45.5 °C. The folding enthalpy in data set [2] was -9.69 kcal/mol.
The corresponding values for GTTCTAGCGAAAGCTAAC (((..(((....)))))) are 28.9 °C and -9.98 kcal/mol.
For GATTGACGAAAGTCTATC (((.(((....))).))), in that order: 46.1 °C and -26.2 kcal/mol.
On to GCAGGGCGAAAGCCTCGC ((..(((....)))..)), for which the Tm in data set [1] amounted to 52 °C. The folding enthalpy in data set [2] is -16.4 kcal/mol.
The corresponding values for GCGAATCGAAAGATGCGC (((.(((....))).))) are 60.6 °C and -42.4 kcal/mol.
For GCGAAACTTCGC ((((....)))), in that order: 51.1 °C and -19.9 kcal/mol.
The corresponding values for GCCCAGCGAAAGCCTGGC (((..((....))..))) are 56.1 °C and -13 kcal/mol.
Regarding GATCCAACTCTGGATC ((((((....)))))), the Tm in data set [1] is 49.2 °C. For the same sequence, the folding enthalpy in data set [2] was -30.9 kcal/mol.
For GATAGAGAAATCTATC ((((((....)))))), in that order: 36.8 °C and -21.5 kcal/mol.
For GACTGCGAAAGCACAGTC ((((((....)))..))), in that order: 44.5 °C and -13.2 kcal/mol.
On to GCAAAACGAAAGTTGTGC (((.(((....))).))), for which the Tm in data set [1] worked out at 49.1 °C. Also, the folding enthalpy in data set [2] is -34.2 kcal/mol.
For GAGCACGAAAGTGGGCTC ((((((....)))..))), in that order: 54.7 °C and -23.5 kcal/mol.
For GTGCGTTCGAAAGAACAC (((..(((....)))))), in that order: 54.1 °C and -11.7 kcal/mol.
Take GGATCTCCGAAAGGATCC (((..(((....)))))): in data set [1], the Tm was determined as 42.1 °C. Further, the folding enthalpy in data set [2] was -23.8 kcal/mol.
For GATCATTCGTATGATC ((((((....)))))), in that order: 48.1 °C and -33.3 kcal/mol.
For CGATACGGAAACGTGTCG (((.(((....))).))), in that order: 52.8 °C and -51.4 kcal/mol.
For GAAAGCCGAAAGGCGTTC (((.(((....))).))), in that order: 52.3 °C and -12.3 kcal/mol.
Consider GCCGACGAAAGTCAGGGC ((((((....)))..))), for which the Tm in data set [1] stood at 55.1 °C. Also, the folding enthalpy in data set [2] was -36.8 kcal/mol.
For GTTCACGAAAGTGCGAAC ((((((....)))..))), in data set [1], the Tm is 31.6 °C. The folding enthalpy in data set [2] was -10.7 kcal/mol.
Take GATCCAGGCATGGATC ((((((....)))))): in data set [1], the Tm came out at 57.8 °C. For the same sequence, the folding enthalpy in data set [2] is -45.8 kcal/mol.
GTAGTCGAAAGACTAC ((((((....)))))): the Tm in data set [1] stood at 64.1 °C. Moreover, the folding enthalpy in data set [2] was -31.9 kcal/mol.
For GTCTTTCGAAAGAAGGAC (((.(((....))).))), in that order: 47.4 °C and -31.5 kcal/mol.
The corresponding values for CGTTGCGGAAACGCGACG (((.(((....))).))) are 67.4 °C and -30.5 kcal/mol.
For GTTAACACGAAAGTGAAC (((..(((....)))))), in that order: 25.3 °C and -9.64 kcal/mol.
Regarding GGAACTGAAAAGTTCC ((((((....)))))), the Tm in data set [1] is 56.4 °C. For the same sequence, in data set [2], the folding enthalpy is -38.3 kcal/mol.
For GGTAGCCGAAAGGCACC (((.(((....)))))), in that order: 57.5 °C and -18.7 kcal/mol.
The corresponding values for GCGATTCGAAAGAACCGC (((.(((....))).))) are 53.1 °C and -38.6 kcal/mol.
For GTGAACGAAAGTTCGCAC ((((((....)))..))), in that order: 51.3 °C and -16.4 kcal/mol.
Take GATCAGAGACTGATC ((((((...)))))): the Tm in data set [1] was 48 °C. In data set [2], the folding enthalpy is -31.4 kcal/mol.
For GTGAGCCGAAAGGCCAC (((.(((....)))))), in that order: 64.7 °C and -18.7 kcal/mol.
For GCGGATGGAAACGTCTGC ((.((.(....).)).)), in that order: 44.3 °C and -28.1 kcal/mol.
The corresponding values for GCTATGCGAAAGCTCAGC (((..((....))..))) are 36.2 °C and -19.1 kcal/mol.
Turning to GCCTATGGAAACATAAGC ((.((((....)))).)), the Tm in data set [1] worked out at 27.6 °C. Further, in data set [2], the folding enthalpy was -15.6 kcal/mol.
The corresponding values for GTCGTCGAAAGACTCGAC ((((((....)))..))) are 38.6 °C and -14.9 kcal/mol.
On to GTGAGAGGAAACTCTCAC (((((((....))))))), for which the Tm in data set [1] worked out at 61.7 °C. For the same sequence, the folding enthalpy in data set [2] is -41.8 kcal/mol.
On to GTAAGCGGAAACGTTTAC ((((.((....)).)))), for which, in data set [1], the Tm is 43 °C. In addition, the folding enthalpy in data set [2] is -28.2 kcal/mol.
The corresponding values for GATCGAACACTCGATC ((((((....)))))) are 48.9 °C and -31 kcal/mol.
With GAGTGCCGAAAGGCCCTC (((.(((....))).))), the Tm in data set [1] is 51.3 °C. Also, the folding enthalpy in data set [2] is -18.3 kcal/mol.
For GATCATGTCAATGATC ((((((....)))))), in that order: 56.9 °C and -40 kcal/mol.
For GTCAACGGAAACATTGAC (((((.(....).))))), in that order: 35.6 °C and -26.4 kcal/mol.
The corresponding values for GATAGGGGAAACCCTATC (((((((....))))))) are 54.9 °C and -42 kcal/mol.
As to GATCGTAATGACGATC ((((((....)))))), the Tm in data set [1] stood at 52.8 °C. For the same sequence, the folding enthalpy in data set [2] is -34.3 kcal/mol.
As to GTTCATGGAAACATGAGC (.(((((....))))).), in data set [1], the Tm came out at 43.9 °C. For the same sequence, the folding enthalpy in data set [2] is -23.4 kcal/mol.
The corresponding values for GTAGCCGAAAGGCCTAC ((((((....))).))) are 45 °C and -12.5 kcal/mol.
The corresponding values for GATCAGCATTCTGATC ((((((....)))))) are 48.8 °C and -39 kcal/mol.
For GCGTATGACGC ((((...)))), in that order: 54 °C and -17.5 kcal/mol.
Regarding GGTTACGGAAACGTGATC (.(.(((....))).).), the Tm in data set [1] was 30.4 °C. In data set [2], the folding enthalpy was -16.3 kcal/mol.
The corresponding values for GGTTCCGGAAACGGAATC (.(((((....))))).) are 51.4 °C and -23.9 kcal/mol.
For GGCTTTGGAAACGAAGTC (.(((.(....).))).), in that order: 34.7 °C and -14.7 kcal/mol.
The corresponding values for GAACGGCGAAAGCCTTTC (((.(((....))).))) are 39.7 °C and -18 kcal/mol.
Consider CGCACGGAAACGTGTGCG ((((((....)))..))), for which, in data set [1], the Tm amounted to 57.5 °C. In data set [2], the folding enthalpy is -17.6 kcal/mol.
The corresponding values for GATCTTGCAAAGATC ((((((...)))))) are 55 °C and -41 kcal/mol.
With GGAGGGCGAAAGCCGTCC (((.(((....))).))), the Tm in data set [1] was 67 °C. Moreover, the folding enthalpy in data set [2] was -21 kcal/mol.
For GAATTCCGAAAGGAGTTC (((.(((....))).))), in that order: 49 °C and -33.6 kcal/mol.
The corresponding values for GCATATGGAAACATGTGC (((.(((....))).))) are 49 °C and -36.6 kcal/mol.
The corresponding values for GCGCGGCGAAAGCCAGGC ((..(((....)))..)) are 54.4 °C and -14.1 kcal/mol.
Turning to GGACCCGAAAGGGCATCC ((((((....)))..))), the Tm in data set [1] was 34.2 °C. In addition, the folding enthalpy in data set [2] is -11.7 kcal/mol.
Take GCCATCGAAAGATTCGGC ((((((....)))..))): the Tm in data set [1] was 36.9 °C. Besides, the folding enthalpy in data set [2] is -21 kcal/mol.
The corresponding values for GGGAGCCGAAAGGCCCC (((.(((....)))))) are 69 °C and -20.1 kcal/mol.
The corresponding values for CGACCGGAAACGGGCTCG ((((((....)))..))) are 35.8 °C and -12.1 kcal/mol.
